Test results reported in ChEMBL document CHEMBL5678802, “Small-molecule p21-activated kinase inhibitor PF-3758309 is a potent inhibitor of oncogenic signaling and tumor growth” (Proc Natl Acad Sci U S A, 2010).
Calls of active or inactive are those of the source. The rule behind the calls is not given here.

Tests used:
[1] = biological target: Serine/threonine-protein kinase PAK 4 (Homo sapiens, UniProt O96013); conditions: dose 50.0 µM
[2] = tested on: NCI-H1666; experiment: Antiproliferative activity against human NCI-H1666 cells assessed as inhibition of cell proliferation incubated for 3 days by CellTiter-Glo Luminescent Cell Viability Assay; type: functional, cell-based; conditions: NCI-H1666, 72 h
Method in brief: (§1)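 Cells of each line were plated in 384-well plates on day 1 and exposed to compound from day 2 for 3 days. On day 5 all medium was aspirated. Viable cell number was read by CellTiter-Glo luminescence, which quantifies cellular ATP.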

[3] = tested on: A549; experiment: Antitumor activity against human A549 cells xenografted in nude mouse assessed as tumor growth inhibition at 10 mg/kg, po administered once daily for 9 to 18 days relative to control; type: functional; conditions: time 9-18 day, read-out: TGI
Method in brief: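 Tumor cells were implanted s.c. into the right flank of female nu/nu nude mice aged 6–8 weeks. Animals were randomized into treatment groups once tumors were established (example: day 8 postimplant, about 170 mm3, animals >22 g). Compound in 0.5% methylcellulose was given by oral gavage. Tumors were measured with calipers two to three times per week.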

[4] = tested on: HCT-116; experiment: Antitumor activity against human HCT-116 cells xenografted in nude mouse assessed as reduction in Src phosphorylation at Y416 residue at 15 to 150 mg/kg/day administered via pump for 18 hrs by Reverse-Phase protein array analysis; type: functional, organism-based; conditions: dose 15-150 mg/kg/day
[5] = tested on: MCF7; experiment: Antiproliferative activity against human MCF7 cells assessed as inhibition of cell proliferation incubated for 3 days by CellTiter-Glo Luminescent Cell Viability Assay; type: functional, cell-based; conditions: MCF7, 72 h
Method in brief: (§2)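 Cancer cell lines seeded in 384-well plates on day 1; compound added on day 2 and left for 3 days. On day 5 all medium was aspirated, and viable cells were quantified by CellTiter-Glo luminescence, which measures cellular ATP. Dose-dependent effects on proliferation were determined.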

[6] = biological target: Ribosomal protein S6 kinase alpha-3 (Homo sapiens, UniProt P51812); experiment: Inhibition of human RSK2 in presence of ATP by cellular assay
[7] = biological target: Proto-oncogene tyrosine-protein kinase Src (Homo sapiens, UniProt P12931); experiment: Inhibition of human SRC in presence of ATP relative to control; conditions: concentration not given here
[8] = biological target: T1, Receptor-type tyrosine-protein kinase FLT3 (Homo sapiens, UniProt P36888); experiment: Inhibition of human FLT3 in presence of ATP by cellular assay
T1 sequence (P36888 whole entry): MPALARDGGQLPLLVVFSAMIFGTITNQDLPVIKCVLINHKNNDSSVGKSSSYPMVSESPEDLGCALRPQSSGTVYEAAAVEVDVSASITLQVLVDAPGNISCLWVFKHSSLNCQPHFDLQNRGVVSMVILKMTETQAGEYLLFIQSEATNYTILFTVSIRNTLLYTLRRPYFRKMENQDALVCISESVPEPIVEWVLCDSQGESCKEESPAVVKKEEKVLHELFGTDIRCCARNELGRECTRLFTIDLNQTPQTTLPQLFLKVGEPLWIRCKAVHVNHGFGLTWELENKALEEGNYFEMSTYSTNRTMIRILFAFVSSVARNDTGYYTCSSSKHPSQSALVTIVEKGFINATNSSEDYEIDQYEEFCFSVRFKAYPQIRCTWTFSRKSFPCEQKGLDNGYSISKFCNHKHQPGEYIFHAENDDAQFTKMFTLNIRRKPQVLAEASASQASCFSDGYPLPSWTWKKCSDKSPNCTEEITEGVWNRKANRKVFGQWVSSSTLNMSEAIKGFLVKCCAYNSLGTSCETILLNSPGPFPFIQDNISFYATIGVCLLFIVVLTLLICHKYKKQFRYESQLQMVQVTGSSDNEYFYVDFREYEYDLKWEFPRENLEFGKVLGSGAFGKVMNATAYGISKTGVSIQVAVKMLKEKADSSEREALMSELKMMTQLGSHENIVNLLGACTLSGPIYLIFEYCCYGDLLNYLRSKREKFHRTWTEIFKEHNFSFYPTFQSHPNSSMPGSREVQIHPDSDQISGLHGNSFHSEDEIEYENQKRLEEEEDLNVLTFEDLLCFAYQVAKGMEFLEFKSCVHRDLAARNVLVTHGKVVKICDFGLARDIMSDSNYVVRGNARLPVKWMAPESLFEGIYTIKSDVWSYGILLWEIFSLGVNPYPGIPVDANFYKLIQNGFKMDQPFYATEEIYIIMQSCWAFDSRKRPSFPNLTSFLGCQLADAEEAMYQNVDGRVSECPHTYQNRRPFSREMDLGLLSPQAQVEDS

[9] = tested on: Panc 02.03; experiment: Antiproliferative activity against human Panc 02.03 cells assessed as inhibition of cell proliferation incubated for 3 days by CellTiter-Glo Luminescent Cell Viability Assay; type: functional, cell-based; conditions: Panc 02.03, 72 h
Method in brief: as §1

[10] = tested on: HCC1806; experiment: Antiproliferative activity against human HCC1806 cells assessed as inhibition of cell proliferation incubated for 3 days by CellTiter-Glo Luminescent Cell Viability Assay; type: functional, cell-based; conditions: HCC1806, 72 h
Method in brief: as §2

[11] = tested on: HCT-116; experiment: Induction of apoptosis in human HCT-116 cells at 100 nM measured after 48 hrs by fluorescence activated cell sorter analysis; type: functional, cell-based
[12] = Drug exposure in nude mouse xenografted with human HCT-116 cells at 1.1 to 3.3 mg/kg, sc administered for 6 days; type: ADME, organism-based; conditions: in vivo, dose 1.1-3.3 mg/kg, time 6 day, read-out: Drug uptake
[13] = tested on: MDA-MB-453; experiment: Antiproliferative activity against human MDA-MB-453 cells assessed as inhibition of cell proliferation incubated for 3 days by CellTiter-Glo Luminescent Cell Viability Assay; type: functional, cell-based; conditions: MDA-MB-453, 72 h
Method in brief: as §2

[14] = biological target: Serine/threonine-protein kinase Chk2 (Homo sapiens, UniProt O96017); experiment: Inhibition of human CHK2 in presence of ATP by cellular assay
[15] = biological target: Tyrosine-protein kinase Fgr (Homo sapiens, UniProt P09769); experiment: Inhibition of human FGR assessed as inhibition constant in presence of ATP
[16] = tested on: NCI-H441; experiment: Antiproliferative activity against human NCI-H441 cells assessed as inhibition of cell proliferation incubated for 3 days by CellTiter-Glo Luminescent Cell Viability Assay; type: functional, cell-based; conditions: NCI-H441, 72 h
Method in brief: as §1

[17] = tested on: NCI-H23; experiment: Inhibition of anchorage independent cell growth in human NCI-H23 cells incubated for 6 days by Alamar blue reagent based fluorescence plate reader analysis; type: functional; conditions: NCI-H23, 144 h
[18] = biological target: Tyrosine-protein kinase Yes (Homo sapiens, UniProt P07947); experiment: Inhibition of human YES1 in presence of ATP
[19] = biological target: Ribosomal protein S6 kinase alpha-1 (Homo sapiens, UniProt Q15418); experiment: Inhibition of human RSK1 in presence of ATP relative to control; conditions: concentration not given here
[20] = tested on: NCI-H82; experiment: Antiproliferative activity against human NCI-H82 cells assessed as inhibition of cell proliferation incubated for 3 days by CellTiter-Glo Luminescent Cell Viability Assay; type: functional, cell-based; conditions: NCI-H82, 72 h
Method in brief: as §1

[21] = tested on: HPAF-II; experiment: Antiproliferative activity against human HPAF-II cells assessed as inhibition of cell proliferation incubated for 3 days by CellTiter-Glo Luminescent Cell Viability Assay; type: functional, cell-based; conditions: 72 h
Method in brief: as §2

[22] = biological target: Serine/threonine-protein kinase PAK 2 (Homo sapiens, UniProt Q13177); experiment: Inhibition of PAK2 (unknown origin)
Chain of Serine/threonine-protein kinase PAK 2 (Q13177 whole entry): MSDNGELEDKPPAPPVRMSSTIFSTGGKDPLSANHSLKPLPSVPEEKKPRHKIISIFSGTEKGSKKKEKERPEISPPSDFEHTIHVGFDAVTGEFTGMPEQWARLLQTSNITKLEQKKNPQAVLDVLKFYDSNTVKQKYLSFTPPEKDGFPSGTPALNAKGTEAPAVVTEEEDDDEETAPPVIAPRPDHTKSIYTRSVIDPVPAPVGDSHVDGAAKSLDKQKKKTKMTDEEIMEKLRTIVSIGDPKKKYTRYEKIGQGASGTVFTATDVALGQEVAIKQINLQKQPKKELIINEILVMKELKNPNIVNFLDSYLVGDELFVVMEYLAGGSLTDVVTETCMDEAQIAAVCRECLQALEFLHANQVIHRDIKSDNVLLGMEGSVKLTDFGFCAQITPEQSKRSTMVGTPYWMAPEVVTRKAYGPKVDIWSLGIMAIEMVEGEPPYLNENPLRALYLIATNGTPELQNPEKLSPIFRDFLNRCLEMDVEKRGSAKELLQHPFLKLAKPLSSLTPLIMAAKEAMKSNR

Chain of Ribosomal protein S6 kinase alpha-1 (Q15418 whole entry): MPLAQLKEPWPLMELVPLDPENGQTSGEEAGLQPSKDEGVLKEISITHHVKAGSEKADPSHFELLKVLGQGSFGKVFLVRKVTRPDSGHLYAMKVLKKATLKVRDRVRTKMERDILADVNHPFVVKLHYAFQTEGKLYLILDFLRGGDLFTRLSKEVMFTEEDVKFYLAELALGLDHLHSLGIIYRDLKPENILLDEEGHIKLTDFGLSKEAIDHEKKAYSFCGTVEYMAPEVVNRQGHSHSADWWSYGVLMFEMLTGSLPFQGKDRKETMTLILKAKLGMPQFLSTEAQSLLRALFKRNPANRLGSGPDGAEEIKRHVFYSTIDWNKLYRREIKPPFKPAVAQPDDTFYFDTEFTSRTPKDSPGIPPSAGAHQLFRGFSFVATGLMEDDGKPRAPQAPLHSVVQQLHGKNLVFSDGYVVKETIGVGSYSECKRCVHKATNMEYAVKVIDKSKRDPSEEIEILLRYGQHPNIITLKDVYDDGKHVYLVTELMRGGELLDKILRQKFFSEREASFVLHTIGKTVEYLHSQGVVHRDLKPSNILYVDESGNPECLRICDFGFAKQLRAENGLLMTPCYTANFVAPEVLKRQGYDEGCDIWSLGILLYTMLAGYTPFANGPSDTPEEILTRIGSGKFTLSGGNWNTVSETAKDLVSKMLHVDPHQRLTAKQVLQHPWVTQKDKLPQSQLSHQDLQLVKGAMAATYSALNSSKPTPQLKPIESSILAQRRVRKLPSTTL
Chain of Ribosomal protein S6 kinase alpha-3 (P51812 whole entry): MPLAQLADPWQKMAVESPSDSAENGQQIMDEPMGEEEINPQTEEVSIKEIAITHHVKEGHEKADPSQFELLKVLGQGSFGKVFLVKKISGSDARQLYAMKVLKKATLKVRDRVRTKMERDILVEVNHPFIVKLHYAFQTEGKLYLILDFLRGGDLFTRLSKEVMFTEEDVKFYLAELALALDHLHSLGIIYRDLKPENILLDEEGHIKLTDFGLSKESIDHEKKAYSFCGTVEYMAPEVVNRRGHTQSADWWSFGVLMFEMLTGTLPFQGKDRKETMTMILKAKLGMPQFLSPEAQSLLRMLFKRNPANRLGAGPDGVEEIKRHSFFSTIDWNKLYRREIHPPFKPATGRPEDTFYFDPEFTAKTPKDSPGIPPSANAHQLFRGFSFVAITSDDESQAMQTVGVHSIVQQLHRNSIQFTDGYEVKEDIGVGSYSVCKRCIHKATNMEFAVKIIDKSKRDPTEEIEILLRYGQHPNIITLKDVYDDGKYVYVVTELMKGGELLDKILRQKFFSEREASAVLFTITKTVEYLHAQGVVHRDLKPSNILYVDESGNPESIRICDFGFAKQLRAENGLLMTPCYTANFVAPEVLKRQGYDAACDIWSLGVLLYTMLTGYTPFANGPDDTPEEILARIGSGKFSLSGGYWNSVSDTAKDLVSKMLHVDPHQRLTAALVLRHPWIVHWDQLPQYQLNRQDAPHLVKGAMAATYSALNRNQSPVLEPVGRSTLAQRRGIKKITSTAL
Chain of Tyrosine-protein kinase Yes (P07947 whole entry): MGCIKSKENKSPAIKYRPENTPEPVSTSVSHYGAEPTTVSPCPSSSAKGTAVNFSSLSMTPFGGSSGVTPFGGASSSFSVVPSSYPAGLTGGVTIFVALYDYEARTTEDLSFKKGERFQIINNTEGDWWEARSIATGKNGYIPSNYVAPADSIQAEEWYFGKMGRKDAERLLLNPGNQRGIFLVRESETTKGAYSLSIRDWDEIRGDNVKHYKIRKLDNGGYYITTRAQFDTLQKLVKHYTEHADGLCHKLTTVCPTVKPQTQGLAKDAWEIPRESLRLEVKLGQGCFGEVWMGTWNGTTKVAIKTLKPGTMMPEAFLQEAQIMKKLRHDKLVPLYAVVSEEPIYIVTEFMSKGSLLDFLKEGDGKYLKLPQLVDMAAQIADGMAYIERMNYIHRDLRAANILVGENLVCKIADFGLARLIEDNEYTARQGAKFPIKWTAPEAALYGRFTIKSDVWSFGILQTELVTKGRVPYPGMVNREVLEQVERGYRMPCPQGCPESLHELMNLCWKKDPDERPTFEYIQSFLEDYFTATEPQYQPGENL
Chain of Tyrosine-protein kinase Fgr (P09769 whole entry): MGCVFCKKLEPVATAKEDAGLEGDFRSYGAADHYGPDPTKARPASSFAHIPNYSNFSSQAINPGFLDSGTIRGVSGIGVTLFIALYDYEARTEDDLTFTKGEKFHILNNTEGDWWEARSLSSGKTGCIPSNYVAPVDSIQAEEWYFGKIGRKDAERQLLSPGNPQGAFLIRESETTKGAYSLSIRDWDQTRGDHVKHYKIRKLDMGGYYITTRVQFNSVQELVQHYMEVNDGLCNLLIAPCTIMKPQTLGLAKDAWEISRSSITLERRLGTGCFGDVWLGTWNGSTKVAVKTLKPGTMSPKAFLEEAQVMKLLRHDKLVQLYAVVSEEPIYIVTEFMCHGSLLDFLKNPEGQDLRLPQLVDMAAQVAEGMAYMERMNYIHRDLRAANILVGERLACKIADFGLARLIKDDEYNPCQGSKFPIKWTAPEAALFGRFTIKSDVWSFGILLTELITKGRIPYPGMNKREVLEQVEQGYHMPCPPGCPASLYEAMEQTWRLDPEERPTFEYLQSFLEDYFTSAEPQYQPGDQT
Chain of Serine/threonine-protein kinase PAK 4 (O96013 whole entry, looked up): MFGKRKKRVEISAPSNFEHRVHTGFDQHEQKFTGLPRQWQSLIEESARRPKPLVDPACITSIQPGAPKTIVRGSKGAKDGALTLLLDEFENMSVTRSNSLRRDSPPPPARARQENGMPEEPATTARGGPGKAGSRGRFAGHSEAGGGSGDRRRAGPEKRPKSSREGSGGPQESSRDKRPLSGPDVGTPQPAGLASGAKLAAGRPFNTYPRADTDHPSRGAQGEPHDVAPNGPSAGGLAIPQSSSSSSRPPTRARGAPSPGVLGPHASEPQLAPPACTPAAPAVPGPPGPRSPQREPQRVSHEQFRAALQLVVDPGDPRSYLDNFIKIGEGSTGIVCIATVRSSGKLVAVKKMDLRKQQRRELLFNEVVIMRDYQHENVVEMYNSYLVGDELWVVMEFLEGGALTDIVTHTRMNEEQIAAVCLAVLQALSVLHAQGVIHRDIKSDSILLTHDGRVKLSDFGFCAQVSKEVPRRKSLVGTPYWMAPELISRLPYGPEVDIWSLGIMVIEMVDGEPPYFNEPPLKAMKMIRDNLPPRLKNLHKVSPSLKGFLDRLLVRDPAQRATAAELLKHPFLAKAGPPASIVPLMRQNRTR
Chain of Proto-oncogene tyrosine-protein kinase Src (P12931 2-536 limits assumed): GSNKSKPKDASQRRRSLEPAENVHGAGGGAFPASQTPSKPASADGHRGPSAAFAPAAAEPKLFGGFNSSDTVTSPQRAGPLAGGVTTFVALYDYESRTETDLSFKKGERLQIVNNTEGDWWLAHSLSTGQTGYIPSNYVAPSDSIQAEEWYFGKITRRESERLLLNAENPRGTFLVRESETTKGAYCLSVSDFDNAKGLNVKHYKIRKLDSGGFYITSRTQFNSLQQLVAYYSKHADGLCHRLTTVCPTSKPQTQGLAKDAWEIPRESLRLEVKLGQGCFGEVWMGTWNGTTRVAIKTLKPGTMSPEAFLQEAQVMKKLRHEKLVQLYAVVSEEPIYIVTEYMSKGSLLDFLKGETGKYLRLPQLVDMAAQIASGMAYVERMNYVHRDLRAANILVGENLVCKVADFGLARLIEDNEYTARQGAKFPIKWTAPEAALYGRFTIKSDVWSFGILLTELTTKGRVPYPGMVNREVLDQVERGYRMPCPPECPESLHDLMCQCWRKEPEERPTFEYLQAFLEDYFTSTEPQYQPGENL
Chain of Serine/threonine-protein kinase Chk2 (O96017 whole entry): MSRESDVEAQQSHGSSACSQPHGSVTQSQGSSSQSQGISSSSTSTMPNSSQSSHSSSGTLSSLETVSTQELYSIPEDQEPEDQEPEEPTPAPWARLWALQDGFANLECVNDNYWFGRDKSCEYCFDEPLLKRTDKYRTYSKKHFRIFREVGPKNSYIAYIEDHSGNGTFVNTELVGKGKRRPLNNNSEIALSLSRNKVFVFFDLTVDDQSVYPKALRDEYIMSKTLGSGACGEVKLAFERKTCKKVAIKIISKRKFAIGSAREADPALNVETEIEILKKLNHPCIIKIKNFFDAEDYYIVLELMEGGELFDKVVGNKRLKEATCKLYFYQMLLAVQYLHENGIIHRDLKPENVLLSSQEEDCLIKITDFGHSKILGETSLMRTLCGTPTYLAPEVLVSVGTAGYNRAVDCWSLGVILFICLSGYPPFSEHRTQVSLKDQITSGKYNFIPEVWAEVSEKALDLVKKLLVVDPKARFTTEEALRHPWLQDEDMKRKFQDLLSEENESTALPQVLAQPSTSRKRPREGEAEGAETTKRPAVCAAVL

TdeltaS [1]: 6.7 kcal/mol
IC50 [2]: 3.8 nM
IC50 [5]: 44.6 nM
IC50 [6]: 171 nM
inhibition [7]: 96%
IC50 [8]: 407 nM
IC50 [9]: 540 nM
IC50 [10]: 1.2 nM
concentration at 144 h [12]: 0.14 nM
IC50 [13]: 13.3 nM
IC50 [14]: 302 nM
Ki [15]: 15 nM
IC50 [16]: 9.2 nM
IC50 [17]: 3.45 nM
IC50 [18]: 47 nM
inhibition [19]: 101%
IC50 [20]: 2.1 nM
IC50 [22]: 190 nM
Structure (SMILES): Cc1nc(Nc2n[nH]c3c2CN(C(=O)N[C@H](CN(C)C)c2ccccc2)C3(C)C)c2sccc2n1 [PF-03758309]
inhibition in vivo at 10 mg/kg [3]: 71%
Activity [4]: Active
Activity [11]: Active
IC50 [21]: 517 nM
